Experimental findings from PubChem BioAssay AID449755 (Broad Institute, 2010) are described below.

Broadly, the AC50 is the midpoint of the concentration-response curve, whichever way the signal moves.

The structures appear in SMILES notation. Inconclusive results are not listed. The source made the active and inactive calls.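 How the source made its calls: active means compounds raising caspase signal whose fitted AC50 is at most ten times the top tested dose; inconclusive means flat fit with 30 to 70% activity, or failed fit; inactive means the rest.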 A value given as a limit tells only on which side of the number the result lay.

In this assay the test system is HMC 1-8 low-A1 cells, caspase-3/7 luminescence, 3 h. Nature of the assay: caspase induction, A1-low human cancer line – cell-based, HMC 1-8 low A1, caspase luminescence, counter-screen for A1 inhibitor project, dose response (AID 449755). Put shortly:
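Material: HMC 1-8 human cancer cells with low A1 expression / Amount: 2500 cells/well / Medium: RPMI-1640, 10% FBS / Dosing: compound delivered by pin transfer / Times: compound 3 h at 37 °C, detection 1 h RT / Detection: caspase-3/7 DEVD luminescence / Evaluation: caspase activation as non-A1 counterscreen signal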
A general note: Counterscreens check selectivity or assay interference.
Turning to `CCN(C(=O)CCN1C(=O)c2ccccc2S1(=O)=O)c1ccccc1`, the AC50 is > 35 µM (inactive).

In the case of `COc1ccc(NC(=S)NC(NC(=O)/C=C/c2ccccc2)C(Cl)(Cl)Cl)cc1` (stereo not given), the AC50 was > 35 µM (inactive).

For the molecule `COc1cc(/C=C(/C#N)c2nc3ccccc3[nH]2)ccc1OCC(=O)Nc1ccccc1C`, the half-maximal activity concentration (AC50) was 3.01 µM.

Regarding `COc1ccccc1C(=O)Nc1ccnn1C1CCN(Cc2cn(C)c3ccccc23)CC1`, the AC50 was > 35 µM (inactive).

With `C=CC(=O)Nc1ccc(CN2C(=O)N(c3c(Cl)c(OC)cc(OC)c3Cl)Cc3cnc(NCCCCN(CC)CC)nc32)cc1`, the AC50 is > 35 µM (inactive).

Regarding `Cc1ccc(C(=O)COC(=O)c2ccc3c(c2)C(=O)N(c2cccc4ncccc24)C3=O)cc1`, the AC50 was 24.3 µM.

On to `Cc1ccc(NC(=S)NC(NC(=O)Cc2cccc3ccccc23)C(Cl)(Cl)Cl)cc1` (stereo not given), for which the AC50 was 27 µM.

Turning to `Cc1ccc(Sc2c([N+](=O)[O-])c(=O)n(C)c3ccccc23)cc1`, the AC50 is > 35 µM (inactive).

For `COc1ccc(-c2c(C#N)c(N)nc(Sc3ccc(Cl)cc3)c2C#N)cc1`, the AC50 was > 35 µM (inactive).

`COc1ccccc1-c1cn[nH]c1-c1ccc(OCc2ccccc2)cc1O`: the AC50 is > 35 µM (inactive).

`O=C(c1ccc(COc2ccc3ccccc3c2)o1)N1N=C(C(F)F)CC1(O)C(F)F` (stereo not given): the AC50 was > 35 µM (inactive).

`CC(C)Cn1c(O)c(/C=C2\C=NN=C2c2ccccc2)sc1=S`: the AC50 was > 35 µM (inactive).

As for `CCOCCCNC(=O)c1ccc2c(c1)N=C(CC)c1cc(Br)ccc1S2`, the AC50 was > 35 µM (inactive).

Take `N#C/C(=C\c1ccc(OCc2ccccc2)cc1)C(=O)Nc1nc2c(s1)CCN(Cc1ccccc1)C2`: the AC50 was > 35 µM (inactive).

On to `CC(=O)Nc1ncnc2c1c(-c1ccc(Cl)cc1)nn2C(C)(C)C`, for which the AC50 is > 35 µM (inactive).

As for `COc1ccc(S(=O)(=O)N2CC(O)CC2C(=O)OCC(=O)Nc2ccc(Cl)cn2)cc1` (stereo not given), the AC50 was > 35 µM (inactive).

For `COc1ccc(C(=O)/C=C/C(=O)N(CC(=O)NC2CCCCC2)Cc2cccs2)c(O)c1`, the concentration at half-maximal activity (AC50) is 5.69 µM.

As to `O=C(N=Nc1c(O)[nH]c2ccc([N+](=O)[O-])cc12)c1cc(-c2ccccc2Cl)nc2ccccc12`, the AC50 was > 35 µM (inactive).

Turning to `Cc1nn(-c2ccccc2)c(C)c1/C=N/NC(=O)CSc1nc2ccccc2c(=O)n1-c1ccc(Br)cc1`, the AC50 was > 35 µM (inactive).

Turning to `CCC(Sc1nc2cc3c(cc2c(=O)n1Cc1ccco1)OCO3)C(=O)Nc1cccc(OC)c1` (stereo not given), the AC50 is > 35 µM (inactive).

In the case of `COCc1cc(C)nc(SCC(=O)Nc2nc(C)cs2)c1C#N`, the AC50 is > 35 µM (inactive).

With `CC1=NNC(=O)/C1=C\c1cn(-c2ccccc2)nc1-c1ccccc1`, the AC50 is > 35 µM (inactive).

With `CCOC(=O)COc1ccccc1/C=C\[N+](=O)[O-]`, the AC50 is > 35 µM (inactive).

Take `O=C(Cn1c(C(F)(F)F)nc2ccccc21)N=Nc1c(O)[nH]c2ccc(Br)cc12`: the concentration at half-maximal activity (AC50) is 32.3 µM.

With `COc1ccc(N(C(=O)CCl)C(C(=O)NCCc2ccccc2)c2cccs2)cc1Cl` (stereo not given), the AC50 was > 35 µM (inactive).

As for `COc1ccc(NC(=O)c2cccc3c2C(=O)c2ccc(-c4ccc(F)cc4OCc4ccccc4)cc2S3(=O)=O)cc1`, the AC50 was > 35 µM (inactive).

Regarding `CC(=O)OC(C)(C)/C=C/C(=O)[C@](C)(O)C1[C@H](O)C[C@@]2(C)C3CC=C4C(C[C@H](O)C(=O)C4(C)C)[C@]3(C)C(=O)C[C@]12C` (stereo not given in full), the AC50 is > 35 µM (inactive).

For `Cc1cccc(NC(=O)/C(C#N)=C/c2cn(CC(=O)NCc3ccco3)c3ccccc23)c1`, the AC50 is > 35 µM (inactive).

Turning to `CCOC(=O)/C(=C\c1cccnc1)C(=O)c1cc(C(C)=O)c(Nc2ccccc2)s1`, the AC50 was > 35 µM (inactive).

For the molecule `CCOC(=O)c1c(C)oc2c1c(CN1CCN(C(=O)OCC)CC1)c(O)c1ccccc12`, the AC50 was 26.3 µM.

Consider `O=C(CCl)N=c1sccn1Cc1ccccc1Cl`, for which the AC50 is > 35 µM (inactive).

`Cc1ccc(S(=O)(=O)c2nnn3c2nc(Nc2cccc(C)c2)c2ccccc23)cc1`: the AC50 was > 35 µM (inactive).

Regarding `CC1(C)C[C@H](O)[C@]2(CO)[C@H](O)C[C@]3(C)C(=CCC4[C@@]5(C)CC[C@H](O)C(C)(C)C5CC[C@]43C)[C@@H]2C1` (stereo not given in full), the AC50 was > 35 µM (inactive).

In the case of `COc1cc(NC(=O)c2ccccc2F)ccc1NC(=O)c1cc2ccccc2o1`, the AC50 was > 35 µM (inactive).

Turning to `O=C(NC1CCCCC1)c1cccc2c1C(=O)c1ccc(-c3ccc(OC(F)(F)F)cc3)cc1S2(=O)=O`, the AC50 is > 35 µM (inactive).

With `Cc1ccc(C)c(S(=O)(=O)NCC(=O)Nc2sc3c(c2C(N)=O)CCC(C)C3)c1` (stereo not given), the AC50 was > 35 µM (inactive).

For the molecule `COc1ccc(Cn2c(SCc3ccc(C)cc3)nc3cc(OC)c(OC)cc3c2=N)cc1Cl`, the half-maximal activity concentration (AC50) was 27.1 µM.

For `O=C(Nc1ccc([N+](=O)[O-])cc1)c1nc[nH]c1C(=O)NC1CCCCC1`, the AC50 is > 35 µM (inactive).

As to `O=C1/C(=C/c2ccc(N3CCOCC3)o2)SC(=Nc2ccccc2)N1CCc1c[nH]c2ccccc12`, the AC50 was > 35 µM (inactive).

As for `O=C(NC[C@H]1CCCO1)c1cccc2c1C(=O)c1ccc(-c3ccc(F)cc3OCc3ccccc3)cc1S2(=O)=O`, the AC50 is > 35 µM (inactive).
